# EBNA-1 inh: blocks EBNA-1 binding to DNA; EBNA-1 DNA binding, fluorescence polarization; inhibition, % at 14.8 µM; actives 0.34% (n = 300,000); in the data active = inhibition above about 28%
# ZTA DNA inh: counter-screen for EBNA-1 inhibitors: inhibitors of Epstein-Barr virus ZTA; ZTA-DNA binding, fluorescence polarization; inhibition, % at 11 µM; P03206; actives 0.15% (n = 320,000); AID 2234; in the data active = inhibition above about 33%
# PP1 inh: PP1-alpha (human) inhibition in PP5 counter-screen. P62136. inhibition, % at 6.7 µM. AID 2235. purified PP1alpha, OMFP fluorescence. actives 0.9% (n = 320,000);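 active = inhibition above the mean inhibition of all tested compounds plus 3 SD, computed separately for each screening campaign, cut at about 15% in these data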
# core dimer inh: HCV core protein dimerization inhibition; TR-FRET GST/Flag-core106 dimerization, 1536-well; inhibition, % at 5 µM; actives 0.33% (n = 300,000); AID 1899;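 active = inhibition above the mean of all tested compounds plus 3 SD, set per screening campaign, cut at about 45% in these data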
#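 Test system: GST/Flag-tagged HCV core106 proteins; Medium: KF-containing HEPES buffer, pH 7.45, DTT, CHAPS, BSA; Times: compound-protein-antibody incubation 4 h at 22.5 °C; Detection: TR-FRET 671 and 617 nm emission; Benchmarks: wells lacking GST-core106 and wells with excess unlabelled core106.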
# PP5 inh: inhibitors of human protein phosphatase 5 (PP5). P53041. purified PP5c, OMFP substrate fluorescence. inhibition, % at 6.7 µM. actives 0.18% (n = 320,000). AID 1987;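 active = inhibition above the campaign's mean inhibition across all tested compounds plus 3 SD, cut at about 9.5% in these data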;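 also: 0% = DMSO only and 100% = 100 µM cantharidin control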
# Target sequence (P53041 whole entry, looked up): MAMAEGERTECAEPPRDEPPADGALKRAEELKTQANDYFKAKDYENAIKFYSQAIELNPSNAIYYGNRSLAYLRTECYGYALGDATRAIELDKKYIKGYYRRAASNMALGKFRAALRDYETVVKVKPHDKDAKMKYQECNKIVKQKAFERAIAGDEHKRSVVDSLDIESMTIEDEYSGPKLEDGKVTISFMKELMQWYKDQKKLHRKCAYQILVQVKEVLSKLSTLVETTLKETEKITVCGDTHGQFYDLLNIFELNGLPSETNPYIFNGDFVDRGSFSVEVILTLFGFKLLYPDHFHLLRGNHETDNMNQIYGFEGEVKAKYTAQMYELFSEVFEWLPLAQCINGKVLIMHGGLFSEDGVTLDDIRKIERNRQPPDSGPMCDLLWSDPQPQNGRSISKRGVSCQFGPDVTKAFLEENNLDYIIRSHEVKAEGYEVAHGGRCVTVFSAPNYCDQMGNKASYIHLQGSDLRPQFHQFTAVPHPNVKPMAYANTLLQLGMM
# PP1 inh confirm: confirmation of human PP1 phosphatase inhibitors. shares compounds with PP1 inh. inhibition, % at 6.7 µM. purified PP1alpha, OMFP substrate fluorescence. AID 2358. actives 52% (n = 1,900);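 active = mean PP1 inhibition above a set limit taken from the earlier primary screen, cut at about 15% in these data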
# PP5 counter: inhibits human PP5 phosphatase in PP1 counter-screen | shares compounds with PP1 inh | purified PP5c, OMFP fluorescence | inhibition, % at 6.7 µM | actives 4% (n = 1,900);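 active = mean PP5 inhibition over triplicate wells above about 9.5% taken from the earlier PP1 screen, limit read from the data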
# Starred values were filed as active, the others as inactive; . = no result shown. Rows were chosen to be rich in hits. Some 1.7% of all compounds tested hit in one or more screens of this group.
SMILES,EBNA-1 inh,ZTA DNA inh,PP1 inh,core dimer inh,PP5 inh,PP1 inh confirm,PP5 counter
CC(C)CC(=O)Nc1ccc(C(=O)Cn2nc(C(=O)O)c3ccccc3c2=O)cc1,-3,-1,20*,7,2,23*,0
COc1cccc2cc(/C(C)=N/Nc3nc(-c4cc(C)ccc4C)cs3)c(=O)oc12,7,6,20*,76*,1,19*,1
S=C(NCc1ccco1)Nc1ccc(Oc2ccc(Cl)cc2)cc1,-6,1,-2,3,2,.,.
COc1ccc(C[C@H]2CN3C(=NC[C@@H]3C(C)C)N2C[C@H](C)NC(=O)c2ccc(C)c(Br)c2)cc1,-8,-15,3,-16,-5,.,.
COc1cc(OC)nc(NC(=O)CS(=O)(=O)c2ccccc2)n1,3,-14,30*,-4,0,-3,-1
Cc1ccc(-n2c(SCC(=O)N/N=C/c3c(C)nn(-c4ccccc4)c3C)nc3ccccc3c2=O)cc1,23,-1,1,30,1,.,.
O=C1C(CSCc2ccccc2)NC(=S)N1c1ccccc1 (stereo not given),17,4,3,5,-3,.,.
O=C(c1ccc(OC2CCN(Cc3ccccn3)CC2)cc1)N1CCCCO1,-10,-6,-2,-2,0,.,.
CCOc1ccccc1-n1nnnc1SCC(=O)NCC1(N2CCOCC2)CCCCC1,.,8,-4,.,0,.,.
Cc1ccc(-c2cc(C(=O)N3CCCc4ccccc43)no2)cc1,-8,-3,0,4,5,.,.
Oc1oc(-c2ccccc2)nc1C=Nc1ccccc1,9,16,-3,-4,0,.,.
O=C(Nc1nc(-c2ccccn2)cs1)c1cccc(S(=O)(=O)N2CCOCC2)c1,.,-5,30*,.,6,32*,9
Cc1cc(N/N=C/c2ccc(F)cc2)nc(-n2nc(C)cc2C)n1,2,6,27*,-1,3,36*,-1
O=C(c1ccccc1F)N(Cc1nc2ccccc2c(=O)[nH]1)C1CCCC1,-6,-20,-2,4,2,.,.
O=C(Nc1ccc(N2CCCC2)cc1)c1cc(Br)ccc1Cl,-5,-11,33*,18,1,0,-2
CC1(C)C=C2C(=NN(c3ccccc3)C(N)=C2C#N)CO1,6,28,33*,31,1,1,59*
CCCCCCCCCCOC(=O)Cn1c(COc2ccccc2OC)[n+](C)c2ccccc21,2,9,34*,-6,1,1,2
CC(C)(CNS(=O)(=O)c1ccc2ccccc2c1)N1CCOCC1,.,-4,-4,.,2,.,.
Cc1ccc(NC(=O)COc2cccc(/C=C3\SC(=S)N(CCC(=O)O)C3=O)c2)cc1Cl,11,25,39*,20,1,14,4
O=C(/C=C/c1ccccc1)NCCc1ccccc1,-1,0,35*,2,0,-1,-5
c1cc2c3c(cccc3c1)NC1(CCCCCC1)N2,2,0,21*,52*,1,21*,7
N#C/C(=C(/O)c1ccc(Cl)c([N+](=O)[O-])c1)c1nc2ccccc2[nH]1,-3,-14,20*,0,4,14,-1
Cc1ccc(NC2c3ncccc3C(=O)N2c2ccccc2C)cc1C (stereo not given),7,16,30*,0,8,26*,1
NC(=O)CC(NC(=O)Cc1ccc(Br)cc1)c1ccc(NCCc2ccccc2F)c([N+](=O)[O-])c1 (stereo not given),-1,7,24*,8,3,25*,-1
COc1cccc(NC(=O)CN(C)C(=O)c2cc3c(s2)CCC(C)C3)c1 (stereo not given),5,-3,-7,8,2,.,.
SMILES,EBNA-1 inh,ZTA DNA inh,PP1 inh,core dimer inh,PP5 inh,PP1 inh confirm,PP5 counter
C=CCOc1cccc(C2C(C(=O)c3ccc(C)o3)=C(O)C(=O)N2c2nccs2)c1 (stereo not given),5,16,22*,20,-1,15*,-2
C#CCOCCOCCOCCNc1nc(N2CCN(C(=O)[C@H](CCC(=O)O)n3cc(C(N)CC(C)C)nn3)CC2)nc(N2CCN(C(=O)[C@H](CCC(=O)O)n3cc(C(N)[C@H](C)CC)nn3)CC2)n1 (stereo not given in full),-5,-11,2,-7,0,.,.
CC(C)(C)OC(=O)NCCCC[C@H](NC(=O)c1nc[nH]c1C(=O)NCc1ccccc1)C(=O)OC(C)(C)C,-3,10,11,8,7,.,.
Cc1nn(-c2ccccc2)c2sc(C(=O)NNC(=O)COc3ccccc3)cc12,1,2,23*,3,1,22*,0
CCCOc1ccc(N)cc1N,-3,-7,16*,-17,11*,-3,24*
COCCn1cnnc1SCC(=O)Nc1ccc(Br)cc1F,-2,8,0,-2,-2,.,.
NC(=O)[C@H](Cc1cc2ccccc2s1)NC(=O)[C@@H]1CC2(CC(c3cccc(NC(=O)[C@@H]4CCC(=O)N4)c3)=NO2)CN1C(=O)/C=C/c1c(F)cccc1Cl (stereo not given in full),4,-9,30*,-1,5,20*,6
Cc1ccc(C(=O)NCCSc2ccccc2)cc1S(=O)(=O)Nc1ccccc1,6,1,2,3,3,.,.
NC(=O)c1nsc(C(=O)N(CC(=O)NC2CCCC2)Cc2ccc3c(c2)OCO3)c1N,-7,7,-3,-1,0,.,.
COc1ccc(C(C)=O)cc1COC(=O)CSCC(=O)Nc1ccc(C)cc1,-8,6,-4,-2,-1,.,.
CC(=O)[C@]1(O)Cc2c(O)c3c(c(O)c2[C@@H](O[C@H]2C[C@H](N)[C@H](O)[C@H](C)O2)C1)C(=O)c1ccccc1C3=O,-12,26,-8,-33,-7,.,.
N#Cc1c(C(F)(F)F)cc(-c2ccccc2)nc1SCc1nc(N)nc(N2CCOCC2)n1,1,-17,-1,-4,2,.,.
COc1ccccc1C(=O)NC(=O)COC(=O)CNC(=O)c1ccc(Cl)c([N+](=O)[O-])c1,-3,0,27*,-4,0,-3,-3
O=C(O)C1=C[C@H](c2csc3ccccc23)C[C@H](OCCCCO)O1,1,-12,9,-6,3,.,.
Cc1ccc(S(=O)(=O)N(CC(=O)N=Nc2c(O)[nH]c3ccccc23)c2ccc(C)c(C)c2)cc1,-7,-5,19*,9,4,19*,1

# Compound activity from PubChem.
